# In the library only some 2.5% were active in any assay of this set; here they are far more common.
# SENP6 block: blocks the human protease SENP6; AID 2599; Recombinant SENP6 catalytic domain, aminoluciferin luminescence; 330,000 tested, 1.8% active; inhibition, % at 10 µM;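 active = inhibition above about 50% at the single tested dose, limit read from the data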;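 also: plate controls were DMSO wells with enzyme for no effect and DMSO wells lacking enzyme for full effect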
# SENP1 inh: SENP1 (human) catalytic domain inhibition; AID 624204; 360,000 tested, 0.21% active; inhibition, % at 10 µM; recombinant SENP1 catalytic domain, CyPet-SUMO1-YPet FRET cleavage;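 active = inhibition at least 30% at 10 µM, raw YFP signal under a set limit, fluorescence ratio 0.5 to 1.5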;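 also: 0% = enzyme with DMSO and 100% = no enzyme wells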
#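 Material: hSENP1 catalytic domain, recombinant; medium: Tris pH 8 with BME, BSA, NP40 and catalase; compound: single concentration of 10 µM compound, 0.5% DMSO final; technique: FRET read of cyan and yellow fluorescence; timing: 50 min enzyme reaction, room temperature, light-protected; reagent: SFCypet-SUMO1-SFYpet substrate at 25 nM; control set: no-enzyme low, enzyme-DMSO high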
# SENP7 block: SENP7 protease inhibition; Q9BQF6; recombinant SENP7, Z-RLRGG-aminoluciferin luminescence, 40 min; inhibition, % at 5 µM; 330,000 tested, 1.5% active;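 active = inhibition above about 50% at the single test dose, limit read from the data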;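 also: plate controls were DMSO with enzyme for no effect and no enzyme buffer wells for full effect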
# Target sequence (Q9BQF6 706-1050 limits assumed): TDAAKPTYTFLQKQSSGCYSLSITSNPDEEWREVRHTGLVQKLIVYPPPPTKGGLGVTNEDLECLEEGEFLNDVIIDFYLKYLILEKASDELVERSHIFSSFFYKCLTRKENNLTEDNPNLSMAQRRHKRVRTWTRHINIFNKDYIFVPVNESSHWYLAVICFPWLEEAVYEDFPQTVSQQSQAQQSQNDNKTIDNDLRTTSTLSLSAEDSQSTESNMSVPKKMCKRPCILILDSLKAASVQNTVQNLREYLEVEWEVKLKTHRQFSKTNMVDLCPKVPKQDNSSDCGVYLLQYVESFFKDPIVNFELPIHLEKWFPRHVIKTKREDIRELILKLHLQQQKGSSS
# SENP8 block-1: blocks human SENP8 cleavage of Nedd8 substrate. 360,000 tested, 0.64% active. AID 602440. Q96LD8. inhibition, % at 20 µM. recombinant SENP8, Nedd8 substrate fluorescence; in the data active = inhibition mostly above about 40%, no sharp cut-off; inactive = mostly below about 27%
# SENP8 block-2: blocks the human protease SENP8; Q96LD8; purified SENP8, Z-RLRGG-aminoluciferin cleavage, luminescence; inhibition, % at 10 µM; 330,000 tested, 1.2% active; AID 2540; in the data active = inhibition above about 50%
# SENP8 conf: confirmation of human SENP8 protease inhibitors; shares compounds with SENP7 block; Recombinant SENP8, Z-RLRGG-aminoluciferin luminescence, 60 min; inhibition, % at 12.5 µM; 6,200 tested, 40% active;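 active = mean inhibition across replicates above about 50%, limit read from the data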
# SENP6 conf: human SENP6 inhibition, confirmed. shares compounds with SENP7 block. recombinant SENP6, Z-RLRGG-aminoluciferin luminescence. inhibition, % at 12.5 µM. 6,200 tested, 58% active
# SENP7 confirm: human SENP7 inhibition, confirmed | shares compounds with SENP7 block | recombinant SENP7, Z-RLRGG-aminoluciferin luminescence, 40 min | inhibition, % at 12.5 µM | 6,200 tested, 69% active | AID 488917
# Casp3 SENP sel: inhibits human caspase-3 in SENP selectivity test. shares compounds with SENP7 block. purified caspase-3, Z-DEVD-aminoluciferin luminescence, 60 min. inhibition, % at 12.5 µM. 6,200 tested, 60% active;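 active = mean inhibition above about 50%, limit read from the data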;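 also: plate controls were enzyme with DMSO for no effect and wells without caspase-3 for full effect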
# Target sequence (P42574 28-227 limits assumed): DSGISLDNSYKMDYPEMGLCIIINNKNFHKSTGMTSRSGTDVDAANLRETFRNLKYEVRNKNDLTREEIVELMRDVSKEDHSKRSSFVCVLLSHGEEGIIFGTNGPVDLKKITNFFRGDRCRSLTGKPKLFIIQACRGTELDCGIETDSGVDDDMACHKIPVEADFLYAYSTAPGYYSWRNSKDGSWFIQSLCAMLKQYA
# SENP luc ctr: interferes with luciferase luminescence in SENP counter-screen; shares compounds with SENP7 block; Pre-incubated SENP8/Z-RLRGG-aminoluciferin, luciferase luminescence interference; inhibition, % at 12.5 µM; 6,200 tested, 39% active; AID 488919;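 active = mean inhibition above about 50% when retested at one dose, limit read from the data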;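 also: plate controls were DMSO wells with completed reaction for no effect and substrate without enzyme for full effect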
# * = called active by the depositor; i = inactive; x = no result given.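 The calls were made as follows, unless noted: active = mean inhibition above about 50% in the one-dose retest (limit read from the data); inactive = the rest.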
SMILES,SENP6 block,SENP1 inh,SENP7 block,SENP8 block-1,SENP8 block-2,SENP8 conf,SENP6 conf,SENP7 confirm,Casp3 SENP sel,SENP luc ctr
CCCN(CC(=O)NC(=O)NCc1ccccc1)CC(=O)Nc1ccc(F)c(F)c1F,x,0,x,13,x,x,x,x,x,x
Cc1ccc(C)c2c1CCCC2=O,x,1,x,6,x,x,x,x,x,x
O=c1oc(-c2cccs2)nc2scc(-c3cccs3)c12,-22,-72,-26,-121,-17,x,x,x,x,x
Cc1ccc(NC(=O)C(=O)c2ccc(C)cc2)cc1,65*,0,62*,9,54*,59*,59*,87*,60*,35
Cc1ccsc1C(=O)OCC(=O)Nc1sccc1C(N)=O,38,-7,67*,-1,48,56*,58*,79*,67*,24
COc1ccc(C(=O)CSc2nnc(Cc3ccccc3)o2)cc1,-38,2,60*,10,-9,7,9,8,4,3
COc1ccc(C(=O)COC(=O)c2cccs2)cc1,94*,2,100*,10,92*,94*,95*,102*,96*,93*
O=S(=O)(NC1CCSc2ccccc21)c1ccc(Cl)nc1 (centres undefined),-14,0,4,5,-3,x,x,x,x,x
Cc1ccccc1-c1nnc(-c2cccc3ccccc23)o1,x,1,x,i,x,x,x,x,x,x
COc1cc(/C=N/NC(=O)c2ccoc2C)ccc1O,68*,2,61*,-22,60*,66*,64*,89*,89*,69*
O=C(Nc1ccc(N2CCCC(O)C2)cc1)c1snc2c(=O)[nH]cnc12 (centres undefined),-9,1,-4,6,-1,x,x,x,x,x
COc1ccc(C(=O)NC2CCN(C(=S)NCc3ccco3)CC2)cc1,-11,-1,60*,13,-3,-1,4,11,6,1
c1csc(-c2csc(-c3cccs3)n2)c1,-16,-1,55*,-142,20,42,60*,82*,34,44
Cc1nc2c3ccccc3nc(NNC(=O)CCC(=O)NCCN3CCN(c4ccccc4)CC3)n2n1,16,3,-8,24,11,x,x,x,x,x
COCCCNC(=O)c1cccn2c(=O)c3cc4ccccc4cc3nc12,82*,25,30,-94,85*,-19,-10,-6,-9,-5
CCC(C)NS(=O)(=O)c1cc2c3c(c1)CCN3C(=O)CC2 (centres undefined),-5,0,11,24,-2,x,x,x,x,x
COCCN(C(=O)CSc1ccc2c(c1)OCCO2)c1c(N)n(CC(C)C)c(=O)[nH]c1=O,2,-1,-3,13,-5,x,x,x,x,x
c1ccc(-c2nc3c(ccc4ccccc43)[nH]2)nc1,73*,5,76*,-374,67*,83*,79*,95*,76*,82*
O=C(O)c1ncc(-c2ccccc2)cn1,-18,1,-6,15,-8,x,x,x,x,x
Cc1c(C(C)(C)C)sc(=NC(=O)c2ccccc2O)n1C,63*,-1,72*,-288,60*,19,12,2,12,-3
Cc1ccnc(NC(=O)Nc2cccc(F)c2)c1,93*,5,94*,15,73*,56*,72*,89*,72*,17
COc1ccccc1-c1nnc(-c2ccc(C)cc2)o1,55*,0,55*,-40,30,50*,48,74*,54*,56*
CCCN1C(=O)c2ccc(C(=O)Nc3ccccc3C(=O)O)cc2C1=O,89*,0,16,18,79*,86*,85*,97*,44,89*
O=C(O/N=C1/CCSc2ccccc21)c1ccccc1,89*,2,74*,-18,79*,90*,89*,98*,79*,75*
CC1=NN(c2ccc(C(=O)O)cc2)C(=O)/C1=C/c1ccc(-c2ccccc2F)o1,5,1,18,26,4,x,x,x,x,x
SMILES,SENP6 block,SENP1 inh,SENP7 block,SENP8 block-1,SENP8 block-2,SENP8 conf,SENP6 conf,SENP7 confirm,Casp3 SENP sel,SENP luc ctr
COCCn1c(SCC(=O)NC(=O)NC2CCCC2)nc2ccccc2c1=O,-14,2,10,12,-7,x,x,x,x,x
COc1cc2c(cc1OC)C(c1ccc3c(c1)Cc1ccccc1-3)OC(=O)C2 (centres undefined),x,0,x,13,x,x,x,x,x,x
CCCc1nnc(NC(=O)CCC(=O)NC2CCCCCC2)s1,1,1,1,11,0,x,x,x,x,x
Nc1cc2c3c(cccc3c1)C(=O)N(CCN1CCCC1)C2=O,x,38,x,24,x,x,x,x,x,x
CC1=C(C(=O)N2CCOCC2)CC(CC(=O)NC2CCCCC2)C(=O)N1Cc1ccccc1 (centres undefined),x,1,x,-4,x,x,x,x,x,x
Cc1cc(C(=O)Nc2ccc(Br)cn2)sc1C,84*,0,87*,-2,84*,81*,87*,97*,78*,64*
COc1ccc(C(=O)Nc2cnccn2)cc1[N+](=O)[O-],-18,1,5,13,1,x,x,x,x,x
NC(=O)CSc1nnc(CSc2ncccn2)n1-c1ccccc1,-1,0,-10,15,-3,x,x,x,x,x
Cc1cc(C)c(C(=O)C2OC(=O)C(C)(C)C(=O)C2(C)C)c(C)c1 (centres undefined),-4,3,-2,28,1,x,x,x,x,x
COc1cccc(/C=N/NC(=O)c2ccoc2C)c1,91*,4,88*,12,82*,89*,87*,98*,95*,86*
Cc1occc1C(=O)Nc1ccc(OCc2ccccc2)cc1,98*,1,100*,-2,96*,90*,100*,104*,99*,73*
CCCCNc1c(-c2ccc(SC(C)CC)cc2)nc2ccccn12 (centres undefined),97*,-31,83*,-451,74*,73*,64*,94*,82*,83*
O=C(N/N=C/c1ccccc1[N+](=O)[O-])c1ccc(COc2ccccc2-c2ccccc2)cc1,3,1,-4,-11,1,x,x,x,x,x
CC(/C=N/N1CCN(c2ccccc2)CC1)=C\c1ccco1,96*,1,98*,16,95*,10,87*,91*,71*,17
COc1cc2oc(=O)cc(CN(Cc3ccccc3)Cc3ccccc3)c2cc1Cl,x,-5,x,-33,x,x,x,x,x,x
